Laboratory results: paper PMC12169410 (Epilepsia, 2025)
“And” between values parts separate entries of the source, which are not always exact repeats. Equal values may be shown once.

Experiments:
Format in all cases: in vivo
[1] = system: Genetic Absence Epilepsy Rat from Strasbourg (GAERS); assay: GAERS model, spontaneous spike-and-wave discharges; conditions: 3 mg/kg oral; discharges increased progressively afterwards
How it was run: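 Adult male GAERS rats (4–8 months) had frontal and parietal cortical EEG recorded while freely moving. […] SWDs were counted over a 20-min baseline (−25 to −5 min) and in 20-min epochs from 10 to 130 min post-dose. Analysis: mixed-model repeated-measures ANOVA with Dunnett vs vehicle; ED50 from a variable-slope curve fit of overall rate as % baseline.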

[2] = system: CF‐1 mice, 6 Hz psychomotor seizure; assay: Mouse 6 Hz seizure test; conditions: 1 mg/kg i.p., 0.25 h pretreatment
[3] = system: amygdala kindled Wistar rats; assay: Amygdala kindled rat seizure model; conditions: 16 mg/kg orally, 60 min prior to stimulation
How it was run: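 Male Wistar rats had electrodes implanted under isoflurane with carprofen (5 mg/kg s.c.). Each treatment ran over 2 days with a 2-day washout. Day 1: oral vehicle (0.5% methylcellulose), then stimulation 60 or 120 min later. […] Seizures were scored on the Racine scale (0–5), and amygdala and cortical EEG afterdischarge duration was analysed off-line. Statistics: Wilcoxon test (severity) and paired t test (afterdischarge) vs baseline.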

CF‐1 mice = assay: Mouse fixed-speed rotarod test of minimal motor impairment; conditions: 1 mg/kg i.p.
How it was run: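 Mice were tested on a fixed-speed rotarod at 6 rpm immediately before 6 Hz stimulation at 32 or 44 mA. A mouse falling off 3 times within 1 min was scored impaired. The experimenter was blinded to treatment.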

CN1C(=O)CN=C(c2ccccc2)c2cc(Cl)ccc21 [Diazepam]
Effect on SWDs in the first epoch (10–30 min) [1]: rapid and almost complete elimination of SWDs | Seizure protection 32 mA (mice protected/tested) ([2]; 32 mA): 10/10 | Seizure protection 44 mA (mice protected/tested) ([2]; 44 mA): 3 of 10 and 3/10 | Change in mean afterdischarge duration in the amygdala vs baseline [3]: −69% | Change in mean afterdischarge duration in the cortex vs baseline [3]: −75% | Change in mean seizure severity score (Racine scale) vs baseline [3]: −3.7 | Rotarod impairment (mice impaired/tested), 32 mA group (CF‐1 mice; immediately prior to 6 Hz 32 mA stimulation): 0/10 | Rotarod impairment (mice impaired/tested), 44 mA group (CF‐1 mice; immediately prior to 6 Hz 44 mA stimulation): 0/10
